Source: ChEMBL document CHEMBL4033704, “Discovery, synthesis, and structure-activity relations of 3,4-dihydro-1H-spiro(naphthalene-2,2'-piperidin)-1-ones as potassium-competitive acid blockers” (Bioorg Med Chem, 2017)

Legend:
[1] = Inhibition of potassium-stimulated hydrogen potassium ATPase in pig gastric mucosal microsomal fraction assessed as reduction in liberated inorganic phosphate level after 30 mins in presence of KCl by malachite green staining based colorimetric method; parameters: species or system Sus scrofa
Outline: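 Gastric mucosal microsomal fraction prepared from pig stomach; assay run at pH 6.5. Inhibition expressed as percent of K⁺-stimulated H⁺,K⁺-ATPase activity in control. IC50 obtained by sigmoidal dose-response fitting.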

[2] = Inhibition of sodium and potassium-activated sodium potassium ATPase in porcine cerebral cortex assessed as reduction in liberated inorganic phosphate level after 30 mins in presence of sodium and potassium by malachite green staining based colorimetric method; parameters: species or system Sus scrofa
Sus scrofa = organism: Sus scrofa; assay: Selectivity ratio of IC50 for sodium and potassium-activated sodium potassium ATPase in porcine cerebral cortex to IC50 for potassium-stimulated hydrogen potassium ATPase in pig gastric mucosal microsomal fraction
Rattus norvegicus [3] = assay: Inhibition of histamine-stimulated gastric acid secretion in Jcl:Sprague-Dawley rat at 10 mg/kg, iv pretreated for 3 mins followed by histamine.2HCl stimulation measured after 3 hrs by titration method relative to control; assay type: functional
[4] = AUC (0 to 24 hrs) in Jcl:Sprague-Dawley rat plasma at 0.2 mg/kg, iv by LC/MS/MS analysis; assay type: ADME, organism-based; parameters: time < 24 hr, dose 0.2 mg/kg, route intravenous
Outline: (§1)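 Rats dosed intravenously at 0.2 mg/kg, given as free compound. Blood and stomach sampled 10 min, 1, 4 and 24 h after dosing. Compound levels measured by LC/MS/MS. AUC0-24h calculated from these four time points (plasma ng·h/mL, stomach ng·h/g).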

Stomach = assay: AUC (0 to 24 hrs) in Jcl:Sprague-Dawley rat stomach at 0.2 mg/kg, iv by LC/MS/MS analysis; assay type: ADME, organism-based; parameters: dose 0.2 mg/kg, time < 24 hr, route intravenous; conditions: in vivo; outline: as §1
Rattus norvegicus [5] = assay: Inhibition of histamine-stimulated gastric acid secretion in Jcl:Sprague-Dawley rat at 1 mg/kg, iv pretreated for 3 mins followed by histamine.2HCl stimulation measured after 3 hrs by titration method relative to control; assay type: functional
Outline: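 Anesthetized rats given compound intravenously at 1, 3 or 10 mg/kg, then histamine. Gastric contents collected and centrifuged at 3000 rpm for 10 min; volume measured. Acid concentration determined by automatic titration to pH 7.0 with 0.1 mol/L NaOH. Total acid output over 3 h (μEq/3 h) compared against vehicle to give percent inhibition.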

[6] = Lipophilicity, log D of the compound; assay type: physicochemical; conditions: octanol/water
Rattus norvegicus [7] = assay: Inhibition of histamine-induced acid secretion in rat assessed as increase in pH of gastric perfusate at 3 mg/kg, iv measured after 5 hrs; assay type: functional
Outline: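 Anesthetized rats given intravenous infusion of histamine 2HCl via cervical vein at 8 mg/kg/h; gastric perfusate pH monitored. Once pH stabilized, test compound or vehicle given intravenously. Perfusate pH then recorded for 5 h after dosing.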

Structure (SMILES) | IC50 [1] [nM] | other results
COc1ccc2c(c1)CCC1(CCCCN1CCCc1ccccc1)C2=O (configuration not stated) | 890 | –
O=C1c2cccc3[nH]cc(c23)CC12CCCCN2CCc1ccccc1 (configuration not stated) | 1600 | IC50 [2]: > 10000 nM; Ratio IC50 (Sus scrofa): > 100; inhibition in vivo at 10 mg/kg (Rattus norvegicus [3]): 71%; AUC(0-t) at 24 h [4]: 71 ng·h/mL; AUC (Stomach): 1171 ng·h/g
COc1ccc2c(c1)CC[C@]1(CCCCN1CCc1ccccc1C)C2=O | > 10000 | –
COc1ccc2c(c1)CCC1(CCCCN1Cc1ccccc1)C2=O (configuration not stated) | > 10000 | –
COc1ccc2c(c1)CCC1(CCCCN1c1ccccc1)C2=O (configuration not stated) | > 10000 | –
Cc1ccccc1CCN1CCCCC12CCc1cc(-c3ccccc3)ccc1C2=O (racemic) | > 10000 | –
COc1ccc2c(c1)CCC1(CCCCN1CC(=O)c1ccccc1)C2=O (configuration not stated) | > 10000 | –
COc1ccc2c(c1)CC[C@@]1(CCCCN1CCc1cccc(F)c1)C2=O | 370 | –
COc1ccc2c(c1)CC[C@]1(CCCCN1CCc1ccc(F)cc1)C2=O | > 10000 | –
Cc1ccccc1CCN1CCCCC12CCc1cc(C#N)ccc1C2=O (racemic) | > 10000 | –
COc1ccc2c(c1)CCC1(CCCCN1CC(C)c1ccccc1)C2=O (configuration not stated) | 300 | –
COc1ccc(CCN2CCCC[C@@]23CCc2cc(OC)ccc2C3=O)cc1 | 1800 | –
COc1ccc2c(c1)CCC1(CCCCN1CCCCc1ccccc1)C2=O (configuration not stated) | > 10000 | –
COc1ccc2c(c1)CCC1(CCCCN1C(=O)Cc1ccccc1)C2=O (configuration not stated) | > 10000 | –
COc1cccc(CCN2CCCC[C@@]23CCc2cc(OC)ccc2C3=O)c1 | 1100 | –
CC(=O)Nc1ccc2c(c1)CC[C@]1(CCCCN1CCc1ccccc1C)C2=O | > 10000 | –
O=C1c2ccccc2CCC12CCCCN2CCc1ccccc1 (configuration not stated) | 1000 | –

The remaining compounds from weak to strong by IC50 [1], led by results:

IC50 [1] [nM] | Structure (SMILES) | other results
300 | COc1cccc2c1CCC1(CCCCN1CCc1ccccc1C)C2=O (configuration not stated) | –
290 | COc1ccc2c(c1)CCC1(CCCCN1CCc1ccccc1)C2=O (configuration not stated) | –
290 | COc1cccc2c1C(=O)C1(CCCCN1CCc1ccccc1C)CC2 (configuration not stated) | –
290 | Cc1ccccc1CCN1CCCCC12CCc1ccccc1C2=O (racemic) | –
270 | COc1ccc2c(c1)C(=O)C1(CCCCN1CCc1ccccc1C)CC2 (racemic) | –
170 | COc1ccc2c(c1)CCC1(CCCCN1CCc1ccccc1Cl)C2=O (configuration not stated) | –
160 | COc1ccc2c(c1)CC[C@@]1(CCCCN1CCc1ccccc1F)C2=O | –
140 | COc1ccc2c(c1)CCC1(CCCCN1CCc1c(C)cc(C)cc1C)C2=O (configuration not stated) | –
87 | COc1ccc2c(c1)CCC1(CCCCN1CCc1ccc(F)cc1)C2=O (configuration not stated) | –
83 | COc1ccc2c(c1)CC[C@@]1(CCCCN1CCc1ccccc1OC)C2=O | –
82 | COc1ccc2c(c1)CCC1(CCCCN1CCc1ccccc1C)C2=O (configuration not stated) | –
64 | COc1ccc2c(c1)CC[C@@]1(CCCCN1CCc1ccc(F)cc1)C2=O | –
57 | COc1ccc2c(c1)CCC1(CCCCN1CCc1ccc(F)cc1C)C2=O (configuration not stated) | –
46 | COc1ccc2c(c1)CC[C@@]1(CCCCN1CCc1ccccc1C)C2=O.Cl | IC50 [2]: > 10000 nM; inhibition in vivo at 1 mg/kg (Rattus norvegicus [5]): 87%; AUC(0-t) at 24 h [4]: 74 ng·h/mL; AUC (Stomach): 3035 ng·h/g
45 | CC(=O)Nc1ccc2c(c1)CCC1(CCCCN1CCc1ccccc1C)C2=O (racemic) | –
31 | CC(=O)Nc1ccc2c(c1)CC[C@@]1(CCCCN1CCc1ccccc1C)C2=O | logD [6]: 3.56; inhibition in vivo at 1 mg/kg (Rattus norvegicus [5]): 95%; AUC(0-t) at 24 h [4]: 68 ng·h/mL; AUC (Stomach): 15131 ng·h/g; pH (Rattus norvegicus [7]): 6
